How the values were obtained:
[1] = target: T1, Cystine/glutamate transporter (Homo sapiens) (UniProt Q9UPY5); assay: Inhibition of cystine/glutamate transporter in human SNB19 cells assessed as [3H]glutamate uptake at 500 uM; format: cell-based; set-up: scale not given: the % may be the effect or the level left; conditions: SNB-19
T1 sequence (whole entry): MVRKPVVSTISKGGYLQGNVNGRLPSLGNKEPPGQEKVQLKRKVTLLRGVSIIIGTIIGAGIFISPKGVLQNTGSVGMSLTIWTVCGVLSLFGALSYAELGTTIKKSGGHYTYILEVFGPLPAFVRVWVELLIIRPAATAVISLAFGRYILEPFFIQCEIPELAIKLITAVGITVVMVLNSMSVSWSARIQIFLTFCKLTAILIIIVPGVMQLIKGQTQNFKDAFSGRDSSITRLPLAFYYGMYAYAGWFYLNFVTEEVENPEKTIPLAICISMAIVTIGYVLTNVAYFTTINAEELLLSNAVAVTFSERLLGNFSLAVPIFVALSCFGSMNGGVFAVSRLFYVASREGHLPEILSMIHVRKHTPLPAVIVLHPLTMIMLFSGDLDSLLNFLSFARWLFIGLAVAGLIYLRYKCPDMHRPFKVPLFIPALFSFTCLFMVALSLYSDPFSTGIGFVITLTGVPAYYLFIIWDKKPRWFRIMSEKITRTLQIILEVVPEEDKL
Outline: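 SNB19 glioma cells were kept under Na-free conditions and system xc−-mediated uptake of 100 μM L-glutamate was measured with inhibitor at 500 μM. Uptake was corrected for non-specific uptake and normalized to protein content.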

[2] = Inhibition of VGLUT in rat synaptic vesicles assessed as inhibition of glutamate uptake
Outline: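 Dose–response for VGLUT inhibition in synaptic vesicles isolated from rat brain, using 250 μM L-glutamate as substrate. Uptake was corrected for non-specific uptake and normalized to protein; IC50 was taken from the dose curve.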

[3] = organism: Rattus norvegicus; assay: Inhibition of VGLUT in rat synaptic vesicles assessed as glutamate uptake at 5 mM relative to control; set-up: scale not given: the % may be the effect or the level left
Outline: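 Rat brain synaptic vesicles were isolated and VGLUT-mediated uptake of 250 μM L-glutamate was measured with inhibitor at 5 mM. Uptake was corrected for non-specific uptake, normalized to protein content and expressed as % of control.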

[4] = target: Excitatory amino acid transporter 3 (Homo sapiens) (UniProt P43005); assay: Inhibition of EAAT3-mediated D-aspartate transport at 100 uM
Chain of Excitatory amino acid transporter 3 (Homo sapiens) (P43005 whole entry, looked up, the tested form may be a part): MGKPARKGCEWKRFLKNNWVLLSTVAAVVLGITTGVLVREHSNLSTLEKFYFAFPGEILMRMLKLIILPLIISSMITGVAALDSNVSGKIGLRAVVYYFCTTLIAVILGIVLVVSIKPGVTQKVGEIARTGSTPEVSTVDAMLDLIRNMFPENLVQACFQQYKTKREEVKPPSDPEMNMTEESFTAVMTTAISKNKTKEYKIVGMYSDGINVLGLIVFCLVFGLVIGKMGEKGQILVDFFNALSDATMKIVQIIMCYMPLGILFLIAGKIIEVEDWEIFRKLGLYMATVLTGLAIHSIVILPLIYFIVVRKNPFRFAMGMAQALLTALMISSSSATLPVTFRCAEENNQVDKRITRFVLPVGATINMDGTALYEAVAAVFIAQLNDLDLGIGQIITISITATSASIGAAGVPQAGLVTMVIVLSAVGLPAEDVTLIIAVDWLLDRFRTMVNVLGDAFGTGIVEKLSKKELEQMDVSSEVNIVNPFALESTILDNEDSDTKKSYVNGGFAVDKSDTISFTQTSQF

[5] = target: Excitatory amino acid transporter 1 (Homo sapiens) (UniProt P43003); assay: Inhibition of EAAT1-mediated D-aspartate transport at 100 uM
Chain of Excitatory amino acid transporter 1 (Homo sapiens) (P43003 whole entry, the tested form may be a part): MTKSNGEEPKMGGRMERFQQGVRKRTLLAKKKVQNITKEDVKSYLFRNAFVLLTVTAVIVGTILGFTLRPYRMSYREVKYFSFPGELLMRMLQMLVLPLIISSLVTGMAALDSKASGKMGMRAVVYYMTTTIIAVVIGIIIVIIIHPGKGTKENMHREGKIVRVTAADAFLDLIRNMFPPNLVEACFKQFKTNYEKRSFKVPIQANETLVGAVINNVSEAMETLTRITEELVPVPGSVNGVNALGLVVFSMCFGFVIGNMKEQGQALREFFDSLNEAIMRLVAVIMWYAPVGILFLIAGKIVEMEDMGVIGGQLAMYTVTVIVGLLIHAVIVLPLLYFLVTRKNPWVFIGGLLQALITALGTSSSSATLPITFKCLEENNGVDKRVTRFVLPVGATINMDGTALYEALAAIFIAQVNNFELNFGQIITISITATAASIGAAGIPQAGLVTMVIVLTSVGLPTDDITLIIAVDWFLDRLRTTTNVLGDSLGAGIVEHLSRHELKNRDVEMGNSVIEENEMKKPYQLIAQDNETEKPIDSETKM
Outline: (§1)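 Transport by EAAT1, EAAT2 or EAAT3 was measured with 25 μM D-aspartate as substrate and inhibitor present at 100 μM.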

[6] = target: Excitatory amino acid transporter 2 (Homo sapiens) (UniProt P43004); assay: Inhibition of EAAT2-mediated D-aspartate transport at 100 uM; outline: as §1
Chain of Excitatory amino acid transporter 2 (Homo sapiens) (P43004 whole entry, the tested form may be a part): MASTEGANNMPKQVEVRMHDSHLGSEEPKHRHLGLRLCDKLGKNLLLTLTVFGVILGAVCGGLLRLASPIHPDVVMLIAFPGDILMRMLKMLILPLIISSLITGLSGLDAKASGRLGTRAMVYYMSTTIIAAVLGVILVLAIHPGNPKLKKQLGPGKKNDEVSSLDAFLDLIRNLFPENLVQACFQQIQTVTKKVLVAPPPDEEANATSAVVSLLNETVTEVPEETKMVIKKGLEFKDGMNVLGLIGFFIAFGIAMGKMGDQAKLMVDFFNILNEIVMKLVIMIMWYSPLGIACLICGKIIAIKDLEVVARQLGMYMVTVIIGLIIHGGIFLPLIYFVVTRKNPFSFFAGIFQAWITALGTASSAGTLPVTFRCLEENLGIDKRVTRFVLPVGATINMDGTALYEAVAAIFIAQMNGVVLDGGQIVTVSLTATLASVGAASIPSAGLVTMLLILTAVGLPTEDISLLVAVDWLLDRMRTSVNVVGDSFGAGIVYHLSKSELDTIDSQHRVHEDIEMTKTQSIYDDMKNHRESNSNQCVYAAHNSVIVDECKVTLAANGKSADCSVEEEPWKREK

[7] = organism: Rattus norvegicus; assay: Inhibition of VGLUT in rat synaptic vesicles assessed as glutamate uptake at 500 uM relative to control; set-up: scale not given: the % may be the effect or the level left

In the case of O=C1NC(=O)C(c2ccc(C3NC(=O)NC3=O)s2)N1 (stereo not given), the Activity [1] is reported as 51%, the IC50 [2] is reported as 511 µM and the Activity [3] is reported as 6%. For the same compound, the inhibition [4] was less than 12%, the inhibition [5] was less than 12% and the inhibition [6] was less than 12%.

Work on O=C1NC(=O)C(Cc2ccccc2)N1 (stereo not given) yielded an Activity [1] of 53% and an Activity [3] of 80%.

With O=C1NC(=O)C(c2ccc(C3NC(=O)NC3=O)cc2)N1 (stereo not given) the Activity [1] was 85% and the Activity [3] was 78%.

For O=C1NC(c2cccc3ccccc23)C(=O)N1CCCCN1C(=O)NC(c2cccc3ccccc23)C1=O (stereo not given), the Activity [1] was 92% and the Activity [3] was 74%.

For Cc1cc(C2NC(=O)NC2=O)sc1C (stereo not given), the Activity [1] was 87% and the Activity [3] was 93%.

In the case of CN(C)c1ccc(C2NC(=O)NC2=O)cc1 (stereo not given), the Activity [1] is reported as 87% and the Activity [3] is reported as 23%.

O=C1NC(=O)C(c2csc3ccccc23)N1 (stereo not given) gave an Activity [1] of 118% and an Activity [3] of 79%.

With O=C1NC(=O)C(c2ccc(Br)s2)N1 (stereo not given) the Activity [1] was 65% and the Activity [3] was 75%.

Work on O=C1NC(=O)C(c2cccnc2)N1 (stereo not given) yielded an Activity [1] of 95% and an Activity [3] of 111%.

With N[C@@H](CS)C(=O)O the Activity [1] was 22% and the Activity [3] was 90%.

O=Cc1ccc(C2NC(=O)NC2=O)s1 (racemic) gave an Activity [1] of 49%, an IC50 [2] of 355 µM and an Activity [3] of 5%. The inhibition [4] was less than 12%, the inhibition [5] was less than 12% and the inhibition [6] was less than 12%.

With O=C1NC(=O)C(c2c3ccccc3cc3ccccc23)N1 (stereo not given) the Activity [1] was 81% and the Activity [3] was 81%.

Cc1ccc(C2NC(=O)NC2=O)s1 (stereo not given) gave an Activity [1] of 66% and an Activity [3] of 76%.

O=C1NC(=O)C(c2ccc(-c3cccs3)s2)N1 (stereo not given) gave an Activity [1] of 85% and an Activity [3] of 87%.

Work on O=C1NC(=O)C(c2ccc(-c3ccc(C(=O)O)cc3)cc2)N1 (stereo not given) yielded an Activity [1] of 104% and an Activity [3] of 37%.

In the case of O=C1NC(=O)C(c2c[nH]cn2)N1 (stereo not given), the Activity [1] is reported as 82% and the Activity [3] is reported as 103%.

Work on CN(C)c1ccc(/C=C/C2NC(=O)NC2=O)cc1 (stereo not given) yielded an Activity [1] of 90% and an Activity [3] of 63%.

With O=C1NC(=O)C(c2cccc3ccccc23)N1 (stereo not given) the Activity [1] was 83% and the Activity [3] was 91%.

O=C1NC(=O)C(c2ccc(S(=O)(=O)O)cc2S(=O)(=O)O)N1 (racemic) gave an Activity [1] of 100% and an Activity [3] of 11%.

O=C1NC(c2cccc3ccccc23)C(=O)N1CCCN1C(=O)NC(c2cccc3ccccc23)C1=O (stereo not given) gave an Activity [1] of 80% and an Activity [3] of 97%.

COC(=O)c1ccc(-c2ccc(C3NC(=O)NC3=O)cc2)cc1 (stereo not given) showed an Activity [1] of 93% and an Activity [3] of 95%.

O=C1NC(=O)C(c2ccccc2S(=O)(=O)O)N1 (stereo not given) showed an Activity [1] of 100% and an Activity [3] of 121%.

For Nc1c(/N=N/c2ccc(-c3ccc(/N=N/c4cc(S(=O)(=O)O)c5ccccc5c4N)cc3)cc2)cc(S(=O)(=O)O)c2ccccc12, the Activity [7] was 31%, the Activity [1] was 82% and the Activity [3] was 0%.
